Measurements collected from several papers.
Compare with care: the assays were run in different laboratories.
Cell line: Vero
Read-out: cell growth or viability

Structure (SMILES) | technique | time | IC50 [µM]
COc1ccc(NC(=O)C2=C(C)NC(C)=C(C(=O)Nc3cc(OC)c(Cl)cc3OC)C2c2ccc(Cl)cc2)c(OC)c1 (stereo not drawn) | MTT |  | 54
Oc1ccc(C2CC(c3ccc(Nc4nnc(-c5ccc(Cl)cc5)c5ccccc45)cc3)=NN2)cc1 (stereo not drawn) |  |  | 4.35
COc1ccc(NC(=O)C2=C(C)NC(C)=C(C(=O)Nc3cc(OC)c(Cl)cc3OC)C2c2ccccc2)c(OC)c1 (stereo not drawn) | MTT |  | 59.6
S=c1nc(-c2ccc(Nc3nnc(-c4ccc(Cl)cc4)c4ccccc34)cc2)cc(-c2ccccc2)[nH]1 |  |  | 4.12
CN(C)C/C=C/C(=O)Nc1cc2c(Nc3ccc(F)c(Cl)c3)ncnc2cc1O[C@H]1CCOC1 | MTT | 72 h | 110
CCOC(=O)c1ccc(NC(=O)Cn2c(=O)c3cc(I)ccc3n(Cc3ccccc3)c2=O)cc1 |  |  | 49.1
OC(Cn1cncn1)(Cn1cncn1)c1ccc(F)cc1F | MTT | 24 h | 173
C#Cc1cccc(Nc2ncnc3cc(OCCOC)c(OCCOC)cc23)c1 | MTT | 72 h | 67
COc1cc(NC(=O)C2=C(C)NC(C)=C(C(=O)Nc3cc(OC)c(Cl)cc3OC)C2c2ccc(Cl)cc2)c(OC)cc1Cl | MTT |  | 27.4
S=c1nc(-c2ccc(Nc3nnc(-c4ccc(Cl)cc4)c4ccccc34)cc2)cc(-c2ccc(Cl)cc2)[nH]1 |  |  | 3.15
COc1ccc(NC(=O)C2=C(C)NC(C)=C(C(=O)Nc3cc(OC)c(Cl)cc3OC)C2c2ccco2)c(OC)c1 (stereo not drawn) | MTT |  | 68.1
Cc1nnc(-c2ccc(NC(=O)Cn3c(=O)c4cc(I)ccc4n(Cc4ccccc4)c3=O)cc2)o1 |  |  | 46.1
COc1cc(NC(=O)C2=C(C)NC(C)=C(C(=O)Nc3cc(OC)c(Cl)cc3OC)C2c2ccco2)c(OC)cc1Cl | MTT |  | 69.8
C=CCn1c(=O)n(CC(=O)Nc2ccc(-n3nc(C)cc3C)cc2)c(=O)c2cc(I)ccc21 |  |  | 43.4
C=CC(=O)Nc1cc(Nc2nccc(-c3cn(C)c4ccccc34)n2)c(OC)cc1N(C)CCN(C)C | MTT | 72 h | 181
O=C(Cn1c(=O)c2cc(I)ccc2n(Cc2ccccc2)c1=O)Nc1ccc(-c2nnc(S)o2)cc1 |  |  | 43.8
Cc1ncc(CN2CCc3ccccc3C2)c2cc(C(=O)c3ccc4c(c3)OCCO4)oc12 | MTT | 72 h | 181
Clc1ccc(-c2nnc(Nc3ccc(C4=NNC(c5ccccc5)C4)cc3)c3ccccc23)cc1 (stereo not drawn) |  |  | 4.75
